Data set [1] deals with Mus musculus. Nature of the data set: Neurotoxicity determined by rotarod test after intraperitoneal administration at a concentration of 300 mg/kg after 4 hours; Inactive. The data set is classed as functional, organism-based. Details: dose 300 mg/kg. In general terms: The rotarod test checks motor coordination on a turning rod.
Data set [2] deals with Mus musculus. Nature of the data set: Anticonvulsant activity in mice through seizures induced by subcutaneous pentylenetetrazole (scPTZ) tests after ip administration at a concentration of 300 mg/kg after 4 hours; Inactive. Further details: dose 300 mg/kg. The data set is classed as functional, organism-based.
In data set [3] the test system is Mus musculus. Put plainly: Anticonvulsant activity in mice through seizures induced by maximal electroshock (MES) tests after ip administration at a concentration of 100 mg/kg after 30 min; Active. The data set is classed as functional, organism-based. Details: dose 100 mg/kg. (In general: In the maximal electroshock model the usual endpoint is tonic extension of the hind limbs.)

Data set [4] concerns Mus musculus. Nature of the data set: Anticonvulsant activity in mice through seizures induced by maximal electroshock (MES) tests after ip administration at a concentration of 300 mg/kg after 4 hours; Active. The format is functional, organism-based. Details: dose 300 mg/kg.
The subject of data set [5] is Mus musculus. Put plainly: Neurotoxicity by rotarod test after intraperitoneal administration at a concentration of 300 mg/kg after 30 minutes; Active. The format is functional, organism-based. Details: dose 300 mg/kg.
The test system of data set [6] is Mus musculus. Put plainly: Anticonvulsant activity in mice through seizures induced by subcutaneous pentylenetetrazole (scPTZ) tests after ip administration at a concentration of 300 mg/kg after 30 min; Inactive. The data set is classed as functional, organism-based. Details: dose 300 mg/kg.
Data set [7] deals with Rattus norvegicus. Put plainly: Anticonvulsant activity was measured in rats through seizures induced by maximal electroshock (MES) tests by oral administration of drug after 4 hours. The data set is classed as functional. The gist of the method:
(§1)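 Rats given a single oral dose of 30 or 50 mg/kg, depending on compound; MES protection scored at 15, 30, 60, 120 and 240 min. Activity graded by fraction of animals protected (0-25%, 25-50%, 50-75%, 75-100%); neurotoxicity monitored at the same time points.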

Data set [8] has as its system Rattus norvegicus. Put plainly: Anticonvulsant activity was measured in rats through seizures induced by maximal electroshock (MES) tests by oral administration of drug after 15 minutes; No activity. The data set is classed as functional, organism-based. The gist of the method:
as §1

In data set [9] the test system is Rattus norvegicus. Nature of the data set: Anticonvulsant activity was measured in rats through seizures induced by maximal electroshock (MES) tests by oral administration of drug after 2 hours. The format is functional. The gist of the method: as §1
Data set [10] concerns Rattus norvegicus. Put plainly: Anticonvulsant activity was measured in rats through seizures induced by maximal electroshock (MES) tests by oral administration of drug after 1 hour. The data set is classed as functional. The gist of the method: as §1
In data set [11] the test system is Rattus norvegicus. Nature of the data set: Effective dose required to assure anticonvulsant protection in 50% of rats dosed orally by MES test. The data set is classed as functional. The note with it: po. In a few lines:
(§2)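 Rats dosed orally; ED50 is the dose giving anticonvulsant protection in 50% of animals in the MES or scPtz test. TD50 is the minimal neurotoxic dose in 50% of animals. Time to peak effect was also determined.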

Data set [12] concerns Rattus norvegicus. Nature of the data set: Effective dose required to assure anticonvulsant protection in 50% of rats dosed orally by scPTZ test. The format is functional. To be noted: po. In a few lines:
as §2

The subject of data set [13] is Rattus norvegicus. Nature of the data set: (§3) Toxicity screening in rats dosed orally with the compound; No toxicity. The data set is classed as organism-based. The note with it: in vivo, po.
Data set [14] in a line: dose eliciting minimal neurological toxicity in 50% of animals. The data set is classed as organism-based. The note with it: rat, in vivo.
For data set [15], the system named is Mus musculus. Put plainly: Neurotoxicity by rotarod test after intraperitoneal administration at a concentration of 300 mg/kg after 4 hours; Active. The data set is classed as functional, organism-based. Details: dose 300 mg/kg.
Data set [16] deals with Mus musculus. Nature of the data set: Anticonvulsant activity in mice through seizures induced by sc pentylenetetrazole (intraperitoneal administration at a concentration of 300 mg/kg after 4 hours; Inactive. The format is functional, organism-based. Further details: dose 300 mg/kg.
Data set [17] deals with Mus musculus. Nature of the data set: Anticonvulsant activity in mice through seizures induced by subcutaneous pentylenetetrazole (scPTZ) tests after ip administration at a concentration of 300 mg/kg after 30 min; Active. Details: dose 300 mg/kg. The data set is classed as functional, organism-based.
In data set [18] the test system is Rattus norvegicus. Put plainly: Anticonvulsant activity was measured in rats through seizures induced by maximal electroshock (MES) tests by oral administration of drug at a concentration of 30 mg/kg after 15 minutes. The format is functional. The gist of the method: as §1
For data set [19], the system named is Rattus norvegicus. Nature of the data set: Anticonvulsant activity was measured in rats through seizures induced by maximal electroshock (MES) tests by oral administration of drug at a concentration of 30 mg/kg after 2 hours. The format is functional. The gist of the method: as §1
Data set [20] deals with Rattus norvegicus. Nature of the data set: Anticonvulsant activity was measured in rats through seizures induced by maximal electroshock (MES) tests by oral administration of drug at a concentration of 30 mg/kg after 30 minutes. The format is functional. The gist of the method:
as §1

In data set [21] the test system is Rattus norvegicus. Nature of the data set: Anticonvulsant activity in rats through seizures induced by maximal electroshock (MES) tests after oral administration at a concentration of 30 mg/kg after 1 hour. The data set is classed as functional. The gist of the method: as §1
Data set [22] relates to Rattus norvegicus. The description is as §3. The data set is classed as functional, organism-based. The gist of the method: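 Rats given a single oral dose of 30 or 50 mg/kg, depending on compound. Minimal neurotoxicity was scored at 15, 30, 60, 120 and 240 min after dosing, alongside the MES test. Scores are graded by the percentage of animals affected.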
In data set [23] the test system is Mus musculus. Nature of the data set: Anticonvulsant activity in mice through seizures induced by subcutaneous pentylenetetrazole (scPTZ) tests after ip administration at a concentration of 300 mg/kg after 30 min; active. The format is functional, organism-based. Further details: dose 300 mg/kg.
For data set [24], the system named is Mus musculus. Nature of the data set: Anticonvulsant activity in mice through seizures induced by maximal electroshock (MES) tests after ip administration at a concentration of 100 mg/kg after 30 min; active. Details: dose 100 mg/kg. The format is functional, organism-based.
In data set [25] the test system is Mus musculus. Nature of the data set: Anticonvulsant activity in mice through seizures induced by maximal electroshock (MES) tests after ip administration at a concentration of 300 mg/kg after 4 hours; Inactive. The data set is classed as functional, organism-based. Details: dose 300 mg/kg.
For data set [26], the system named is Mus musculus. Put plainly: Anticonvulsant activity in mice through seizures induced by sc pentylenetetrazole (intraperitoneal administration at a concentration of 300 mg/kg after 4 hours; active. The format is functional, organism-based. Details: dose 300 mg/kg.
The subject of data set [27] is Mus musculus. Put plainly: Neurotoxicity by rotarod test after intraperitoneal administration at a concentration of 300 mg/kg after 30 minutes; Inactive. The format is functional, organism-based. Details: dose 300 mg/kg.
In data set [28] the test system is Mus musculus. Put plainly: Neurotoxicity by rotarod test after intraperitoneal administration at a concentration of 300 mg/kg after 30 minutes; active. The format is functional, organism-based. Further details: dose 300 mg/kg.
Data set [29] deals with Mus musculus. Nature of the data set: Anticonvulsant activity in mice through seizures induced by maximal electroshock (MES) tests after intraperitoneal administration at a concentration of 100 mg/kg after 30 min; active. Further details: dose 100 mg/kg. The data set is classed as functional, organism-based.
The subject of data set [30] is Mus musculus. Nature of the data set: Anticonvulsant activity in mice through seizures induced by maximal electroshock (MES) tests after ip administration at a concentration of 300 mg/kg after 4 hours; active. The format is functional, organism-based. Details: dose 300 mg/kg.
Data set [31] deals with Rattus norvegicus. Nature of the data set: Anticonvulsant activity was measured in rats through seizures induced by maximal electroshock (MES) tests by oral administration of drug after 30 minutes. The format is functional. The gist of the method: as §1
The subject of data set [32] is Rattus norvegicus. Put plainly: Anticonvulsant activity was measured in rats through seizures induced by maximal electroshock (MES) tests by oral administration of drug after 15 minutes. The data set is classed as functional. The gist of the method:
as §1

The subject of data set [33] is Mus musculus. Nature of the data set: Anticonvulsant activity in mice through seizures induced by subcutaneous pentylenetetrazole (scPTZ) tests after ip administration at a concentration of 300 mg/kg after 4 hours; Active. The format is functional, organism-based. Further details: dose 300 mg/kg.

Each structure is given as a SMILES string. The source made the active and inactive calls. The calls are words filed in the database; no cut-off is given here.

As to `Cc1cccc(N)c1N1C(=O)c2ccccc2C1=O`, the outcome with Mus musculus [1], in the data set with Mus musculus [2] and in the data set on Mus musculus [6] was inactive. Also, the result with Mus musculus [3], in the data set on Mus musculus [4] and with Mus musculus [5] was Active. Further, the Activity in animals with Rattus norvegicus [7] is 25%; in the data set with Rattus norvegicus [8], “No activity”; with Rattus norvegicus [9], 25%; with Rattus norvegicus [10], 75%. The ED50 in the data set with Rattus norvegicus [11] is 28.3 mg/kg; with Rattus norvegicus [12], over 250 mg/kg. Moreover, in the data set with Rattus norvegicus [13], the Toxicity entry is reported as “No toxicity”. Besides, the TD50 in data set [14] is over 500 mg/kg.
With `Nc1cccc(N2C(=O)c3ccccc3C2=O)c1`, the outcome with Mus musculus [15], in the data set with Mus musculus [3], with Mus musculus [4], in the data set on Mus musculus [5] and with Mus musculus [17] was Active. The result in the data set with Mus musculus [16] was inactive. For the same compound, the Activity in animals stood at 100% in the data set on Rattus norvegicus [7]; 50% in the data set on Rattus norvegicus [18]; 75% in the data set with Rattus norvegicus [19]; 100% with Rattus norvegicus [20]; 75% in the data set on Rattus norvegicus [21]. In addition, the Toxicity result in the data set with Rattus norvegicus [22] is “Not toxic”.
Regarding `COc1ccc(N2C(=O)c3ccccc3C2=O)c(C)c1`, the result in the data set with Mus musculus [1], with Mus musculus [25] and with Mus musculus [27] was inactive. Moreover, the outcome in the data set with Mus musculus [23], in the data set with Mus musculus [24] and with Mus musculus [26] was Active.
Consider `O=C1NC(=O)C(c2ccccc2)(c2ccccc2)N1` [PHENYTOIN], for which the outcome in the data set with Mus musculus [28], in the data set with Mus musculus [29] and with Mus musculus [30] was Active. Further, the result with Mus musculus [1], in the data set on Mus musculus [2] and in the data set on Mus musculus [6] was inactive. Also, the Activity in animals with Rattus norvegicus [7] is 25%; with Rattus norvegicus [9] it was 100%; in the data set on Rattus norvegicus [31], 100%; in the data set on Rattus norvegicus [10] it was 100%; in the data set with Rattus norvegicus [32], 100%. Also, in the data set on Rattus norvegicus [12], the ED50 is over 800 mg/kg. Moreover, the TD50 in [14] was over 3000 mg/kg.
As for `Cc1ccc([N+](=O)[O-])cc1N1C(=O)c2ccccc2C1=O`, the outcome with Mus musculus [15], in the data set with Mus musculus [33], with Mus musculus [3], with Mus musculus [4], in the data set on Mus musculus [5] and in the data set with Mus musculus [17] was Active.

As a reminder, the ED50 is the dose at which the effect has come halfway, by size or by number of responders. A word on the TD50: it is the dose at which the toxic effect under study appears in half of the subjects. A high value points to lower toxicity.

(Values after ChEMBL document CHEMBL1132994, “Synthesis and anticonvulsant and neurotoxic properties of substituted N-phenyl derivatives of the phthalimide pharmacophore” (J Med Chem, 2000).)
